For test [1], the system named is Mycobacterium tuberculosis. In words: Antimycobacterial activity against isoniazid and rifampicin resistant Mycobacterium tuberculosis A8 ATCC 35822 assessed as reduction in bacterial growth after 28 days by serial dilution method. The format is functional. Conditions: A8 ATCC 35822, 672 h, time 28 day. The gist of the method: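 Broth MIC in Sula semisynthetic medium, pH 6.5; 4-week incubation, with 21-day values […] where indicated. Drug-free inoculated bacteria served as growth control. MIC also expressed as drug content (µg/mL) = MIC (µM) × average SAL molar mass × number of SAL per conjugate / 1000.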

Test [2] concerns Mycobacterium tuberculosis. As to the kind of experiment: Antimycobacterial activity against isoniazid and rifampicin resistant Mycobacterium tuberculosis A8 ATCC 35822 assessed as reduction in colony forming unit after 28 days by serial dilution method. The format is functional, organism-based. The settings on record: time 28.0 day. The gist of the method: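 After the 4-week MIC incubation in Sula semisynthetic medium (pH 6.5), growth inhibition confirmed by plating on Löwenstein-Jensen solid medium and counting colony forming units.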

Drawing on ChEMBL document CHEMBL5252539, “In vitro biological evaluation of new antimycobacterial salicylanilide-tuftsin conjugates” (Eur J Med Chem, 2017), this text covers MIC and Activity for 16 compounds.

Values after ≈ are worked out from the molar mass of the structure shown. Active and inactive are the calls of the source. The calls are words filed in the database; no cut-off is given here. *1 amine or outer side, *2 acyl side, *3 side chain or, on linkers, in order; H or OH if unused. Where a SMILES comes first, the peptide text is derived from it. [ ]: non-standard residue; d: D form. The star is where a group is joined. X1 = C/C(=N\OCC(=O)[*:2])c1ccc(N[*:1])cc1; Benzoyl(5-Br-2-OH) = O=C(c1cc(Br)ccc1O)*

What is called MIC is the least concentration at which growth counts as inhibited.

On to `O=C(Nc1ccc(Cl)c(Cl)c1)c1cc(Cl)ccc1O`, for which, in test [1], the MIC worked out at 1.6 µM (≈ 0.507 µg/mL).

For the compound `O=C(Nc1ccc(C(F)(F)F)cc1)c1cc(Cl)ccc1O`, in test [1], the MIC came out at 1.6 µM (≈ 0.505 µg/mL).

On to `O=C(Nc1ccc(C(F)(F)F)cc1)c1cc(Br)ccc1O`, for which the MIC in test [1] came out at 2.8 µM (≈ 1.01 µg/mL).

As for `CC(=O)c1ccc(NC(=O)c2cc(Cl)ccc2O)cc1`, the MIC in test [1] amounted to 17.3 µM (≈ 5.01 µg/mL). Besides, in test [2], the outcome was Active.

Turning to `O=C(Nc1ccc(Cl)c(Cl)c1)c1cc(Br)ccc1O`, the minimal inhibitory concentration (MIC) in test [1] was determined as 2.8 µM (≈ 1.01 µg/mL).

With `C/C(=N\OCC(=O)NCC(=O)N[C@@H](Cc1ccccc1)C(=O)N[C@@H](CC(C)C)C(=O)NCC(=O)N[C@H](C(=O)N[C@@H](CCCCN)C(=O)N1CCC[C@H]1C(=O)N1CCC[C@H]1C(=O)N[C@@H](CCCNC(=N)N)C(=O)O)[C@@H](C)O)c1ccc(NC(=O)c2cc(Br)ccc2O)cc1`, in test [1], the MIC worked out at 73.5 µM (≈ 100 µg/mL).

`C/C(=N\OCC(=O)N[C@H](C(=O)N[C@@H](CCCCN)C(=O)N1CCC[C@H]1C(=O)N1CCC[C@H]1C(=O)N[C@@H](CCCNC(=N)N)C(=O)O)[C@@H](C)O)c1ccc(NC(=O)c2cc(Br)ccc2O)cc1`: the MIC in test [1] was 101 µM (≈ 100 µg/mL).

In the case of `O=Cc1ccc(O)c(C(=O)Nc2ccc(C(F)(F)F)cc2)c1`, the MIC in test [1] worked out at 64.7 µM (≈ 20 µg/mL). For the same compound, the outcome in test [2] was Active.

As to `CC(=O)c1ccc(NC(=O)c2cc(Br)ccc2O)cc1`, in test [1], the MIC was found to be 15 µM (≈ 5.01 µg/mL). Besides, in test [2], the outcome was Active.

For the compound `C/C(=N\OCC(=O)NCC(=O)N[C@@H](Cc1ccccc1)C(=O)N[C@@H](CC(C)C)C(=O)NCC(=O)N[C@H](C(=O)N[C@@H](CCCCN)C(=O)N1CCC[C@H]1C(=O)N[C@@H](CCCNC(=N)N)C(=O)O)[C@@H](C)O)c1ccc(NC(=O)c2cc(Br)ccc2O)cc1`, the MIC in test [1] is 79.1 µM (≈ 100 µg/mL).

Regarding `C/C(=N\OCC(=O)NCC(=O)N[C@@H](Cc1ccccc1)C(=O)N[C@@H](CC(C)C)C(=O)NCC(=O)N[C@H](C(=O)N[C@@H](CCCCN)C(=O)N1CCC[C@H]1C(=O)N[C@@H](CCCCN)C(=O)NCC(N)=O)[C@@H](C)O)c1ccc(NC(=O)c2cc(Br)ccc2O)cc1` ({Benzoyl(5-Br-2-OH)}-[X1]GFLGTKPKG-NH2), the MIC in test [1] amounted to 77.4 µM (≈ 100 µg/mL). In addition, the outcome in test [2] was Active.

In the case of `C/C(=N\OCC(=O)NCC(=O)N[C@@H](Cc1ccccc1)C(=O)N[C@@H](CC(C)C)C(=O)NCC(=O)N[C@H](C(=O)N[C@@H](CCCCN)C(=O)N1CCC[C@H]1C(=O)N[C@@H](CCCCN)C(=O)NCC(=O)O)[C@@H](C)O)c1ccc(NC(=O)c2cc(Br)ccc2O)cc1` ({Benzoyl(5-Br-2-OH)}-[X1]GFLGTKPKG-OH), in test [1], the MIC came out at 77.3 µM (≈ 100 µg/mL). Moreover, the result in test [2] was Active.

As to `C/C(=N\OCC(=O)N[C@H](C(=O)N[C@@H](CCCCN)C(=O)N1CCC[C@H]1C(=O)N[C@@H](CCCCN)C(=O)NCC(N)=O)[C@@H](C)O)c1ccc(NC(=O)c2cc(Br)ccc2O)cc1` ({Benzoyl(5-Br-2-OH)}-[X1]TKPKG-NH2), in test [1], the MIC is 109 µM (≈ 100 µg/mL). Further, in test [2], the result was Active.

As for `C/C(=N\OCC(=O)N[C@H](C(=O)N[C@@H](CCCCN)C(=O)N1CCC[C@H]1C(=O)N[C@@H](CCCCN)C(=O)NCC(=O)O)[C@@H](C)O)c1ccc(NC(=O)c2cc(Br)ccc2O)cc1` ({Benzoyl(5-Br-2-OH)}-[X1]TKPKG-OH), the MIC in test [1] was 109 µM (≈ 100 µg/mL). In addition, the result in test [2] was Active.

Consider `C/C(=N\OCC(=O)N[C@H](C(=O)N[C@@H](CCCCN)C(=O)N1CCC[C@H]1C(=O)N[C@@H](CCCNC(=N)N)C(=O)O)[C@@H](C)O)c1ccc(NC(=O)c2cc(Br)ccc2O)cc1` ({Benzoyl(5-Br-2-OH)}-[X1]TKPR-OH), for which, in test [1], the MIC is 112 µM (≈ 100 µg/mL). The outcome in test [2] was Active.

As to `NNC(=O)c1ccncc1` [ISONIAZID], the MIC in test [1] came to 7.3 µM (≈ 1 µg/mL). Moreover, the result in test [2] was Active.
